Experimental data reported in ChEMBL document CHEMBL1137696, “Preparation and in vitro evaluation of benzylsulfanyl benzoxazole derivatives as potential antituberculosis agents” (2009).
In brackets after ≈: the same amount, converted by molar mass.

Tests used:
Format in all cases: functional
Mycobacterium avium [1] = assay: Antimycobacterial activity against Mycobacterium avium CNCTC My 330/88 after 14 days by micromethod; conditions: CNCTC My 330/88, 336 h
Procedure, shortened: (§1)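 MIC by micromethod in Šula semisynthetic medium. Compounds added as DMSO solutions at 1000, 500, 250, 125, 62, 32, 16, 8, 4 and 2 µmol/L. Incubated at 37 °C and read at 14 and 21 days. MIC taken as the lowest concentration that inhibited mycobacterial growth, expressed in µmol/L. INH run as standard. Strains from CNCTC.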

Mycobacterium kansasii [2] = assay: Antimycobacterial activity against Mycobacterium kansasii CNCTC My 235/80 after 21 days by micromethod; conditions: CNCTC My 235/80, 504 h
Procedure, shortened: (§2)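 Micromethod MIC in Šula semisynthetic medium, with compounds added as DMSO solutions at 1000, 500, 250, 125, 62, 32, 16, 8, 4 and 2 µmol/L. Cultures were incubated at 37 °C, and M. kansasii was read at 7, 14 and 21 days. MIC is the lowest concentration at which mycobacterial growth was inhibited. INH served as standard. Strain 6509/96 was a clinical isolate.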

[3] = test system: Mycobacterium tuberculosis; assay: Antimycobacterial activity against Mycobacterium tuberculosis CNCTC My 331/88 after 14 days by micromethod; conditions: CNCTC My 331/88, 336 h; procedure, shortened: as §1
[4] = test system: Mycobacterium tuberculosis; assay: Antimycobacterial activity against Mycobacterium tuberculosis CNCTC My 331/88 after 21 days by micromethod; conditions: CNCTC My 331/88, 504 h; procedure, shortened: as §1
Mycobacterium kansasii [5] = assay: Antimycobacterial activity against Mycobacterium kansasii 6509/96 after 7 days by micromethod; conditions: 6509/96, 168 h; procedure, shortened: as §2
Mycobacterium kansasii [6] = assay: Antimycobacterial activity against Mycobacterium kansasii 6509/96 after 21 days by micromethod; conditions: 6509/96, 504 h; procedure, shortened: as §2
Mycobacterium kansasii [7] = assay: Antimycobacterial activity against Mycobacterium kansasii CNCTC My 235/80 after 7 days by micromethod; conditions: CNCTC My 235/80, 168 h; procedure, shortened: as §2
Mycobacterium kansasii [8] = assay: Antimycobacterial activity against Mycobacterium kansasii CNCTC My 235/80 after 14 days by micromethod; conditions: CNCTC My 235/80, 336 h; procedure, shortened: as §2
Mycobacterium avium [9] = assay: Antimycobacterial activity against Mycobacterium avium CNCTC My 330/88 after 21 days by micromethod; conditions: CNCTC My 330/88, 504 h; procedure, shortened: as §1
Mycobacterium kansasii [10] = assay: Antimycobacterial activity against Mycobacterium kansasii 6509/96 after 14 days by micromethod; conditions: 6509/96, 336 h; procedure, shortened: as §2
L929 = assay: Growth inhibition of mouse L929 cells
Procedure, shortened: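 Antiproliferative assay on adherent L-929 monolayers exposed to 10 concentrations of compound. Cells were fixed with glutaraldehyde, stained with 0.05% methylene blue for 15 min, washed, and the dye eluted with 0.33 N HCl. OD was read at 630 nm, and GI50 is the concentration giving 50% growth inhibition.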

K562 = assay: Growth inhibition of human K562 cells
Procedure, shortened: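 K-562 suspension cultures in microplates were exposed to 10 concentrations of compound. Each well was diluted 1:50 in CASYTON and counted with a CASY 1 electronic cell analyzer (150 µm aperture), using the mean of three successive 0.4 mL counts. GI50 is the point where the concentration-response curve of cell counts/mL relative to control crosses the 50% line.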

HeLa = assay: Cytotoxicity against human HeLa cells
Procedure, shortened: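 Adherent HeLa monolayers were incubated with 10 concentrations of compound, then glutaraldehyde-fixed and stained with 0.05% methylene blue for 15 min. After gentle washing, the stain was eluted with 0.33 N HCl and absorbance read at 630 nm. CC50 is the concentration causing 50% cytotoxic (lytic) effect.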

| SMILES | MIC (Mycobacterium avium [1]) | MIC (Mycobacterium kansasii [2]) | MIC [3] | MIC [4] | MIC (Mycobacterium kansasii [5]) | MIC (Mycobacterium kansasii [6]) | MIC (Mycobacterium kansasii [7]) | MIC (Mycobacterium kansasii [8]) | MIC (Mycobacterium avium [9]) | MIC (Mycobacterium kansasii [10]) | GI50 (L929) | GI50 (K562) | CC50 (HeLa) |
| --- | --- | --- | --- | --- | --- | --- | --- | --- | --- | --- | --- | --- | --- |
| Brc1ccc(CSc2nc3ccccc3o2)cc1 | 32 µM (≈ 10.2 µg/mL) | > 62 µM | > 62 µM | > 125 µM | 32 µM (≈ 10.2 µg/mL) | 125 µM (≈ 40 µg/mL) | 32 µM (≈ 10.2 µg/mL) | 62 µM (≈ 19.9 µg/mL) | 62 µM (≈ 19.9 µg/mL) | 62 µM (≈ 19.9 µg/mL) | – | – | – |
| O=[N+]([O-])c1cc(CSc2nc3ccccc3o2)cc([N+](=O)[O-])c1 | > 16 µM | 4 µM (≈ 1.33 µg/mL) | 8 µM (≈ 2.65 µg/mL) | 8 µM (≈ 2.65 µg/mL) | 4 µM (≈ 1.33 µg/mL) | 8 µM (≈ 2.65 µg/mL) | 2 µM (≈ 0.663 µg/mL) | 4 µM (≈ 1.33 µg/mL) | > 32 µM | 8 µM (≈ 2.65 µg/mL) | 22.4 µg/mL (≈ 67.6 µM) | 9.2 µg/mL (≈ 27.8 µM) | > 50 µg/mL |
| COc1cccc(CSc2nc3ccccc3o2)c1 | 32 µM (≈ 8.68 µg/mL) | 62 µM (≈ 16.8 µg/mL) | 125 µM (≈ 33.9 µg/mL) | 250 µM (≈ 67.8 µg/mL) | 32 µM (≈ 8.68 µg/mL) | 62 µM (≈ 16.8 µg/mL) | 32 µM (≈ 8.68 µg/mL) | 32 µM (≈ 8.68 µg/mL) | 32 µM (≈ 8.68 µg/mL) | 32 µM (≈ 8.68 µg/mL) | – | – | – |
| Fc1ccc(CSc2nc3ccccc3o2)cc1 | 62 µM (≈ 16.1 µg/mL) | 125 µM (≈ 32.4 µg/mL) | 250 µM (≈ 64.8 µg/mL) | 500 µM (≈ 130 µg/mL) | 62 µM (≈ 16.1 µg/mL) | 125 µM (≈ 32.4 µg/mL) | 32 µM (≈ 8.3 µg/mL) | 62 µM (≈ 16.1 µg/mL) | 62 µM (≈ 16.1 µg/mL) | 62 µM (≈ 16.1 µg/mL) | – | – | – |
| Brc1cccc(CSc2nc3ccccc3o2)c1 | 32 µM (≈ 10.2 µg/mL) | 62 µM (≈ 19.9 µg/mL) | 125 µM (≈ 40 µg/mL) | 250 µM (≈ 80.1 µg/mL) | 32 µM (≈ 10.2 µg/mL) | 62 µM (≈ 19.9 µg/mL) | 32 µM (≈ 10.2 µg/mL) | 32 µM (≈ 10.2 µg/mL) | 32 µM (≈ 10.2 µg/mL) | 32 µM (≈ 10.2 µg/mL) | – | – | – |
| Cc1ccc(CSc2nc3ccccc3o2)cc1 | 32 µM (≈ 8.17 µg/mL) | 125 µM (≈ 31.9 µg/mL) | > 500 µM | > 500 µM | 62 µM (≈ 15.8 µg/mL) | 125 µM (≈ 31.9 µg/mL) | 62 µM (≈ 15.8 µg/mL) | 62 µM (≈ 15.8 µg/mL) | 62 µM (≈ 15.8 µg/mL) | 62 µM (≈ 15.8 µg/mL) | – | – | – |
| O=[N+]([O-])c1ccccc1CSc1nc2ccccc2o1 | > 125 µM | > 125 µM | > 250 µM | > 250 µM | 62 µM (≈ 17.8 µg/mL) | > 62 µM | 125 µM (≈ 35.8 µg/mL) | 125 µM (≈ 35.8 µg/mL) | > 125 µM | > 62 µM | – | – | – |
| Fc1cccc(CSc2nc3ccccc3o2)c1 | 32 µM (≈ 8.3 µg/mL) | 125 µM (≈ 32.4 µg/mL) | 62 µM (≈ 16.1 µg/mL) | 125 µM (≈ 32.4 µg/mL) | 32 µM (≈ 8.3 µg/mL) | 62 µM (≈ 16.1 µg/mL) | 32 µM (≈ 8.3 µg/mL) | 62 µM (≈ 16.1 µg/mL) | 32 µM (≈ 8.3 µg/mL) | 32 µM (≈ 8.3 µg/mL) | – | – | – |
| O=[N+]([O-])c1cccc(F)c1CSc1nc2ccccc2o1 | 62 µM (≈ 18.9 µg/mL) | > 32 µM | > 62 µM | > 62 µM | 32 µM (≈ 9.74 µg/mL) | > 62 µM | > 32 µM | > 32 µM | 125 µM (≈ 38 µg/mL) | > 32 µM | – | – | – |
| Clc1cccc(CSc2nc3ccccc3o2)c1 | 32 µM (≈ 8.82 µg/mL) | 62 µM (≈ 17.1 µg/mL) | 62 µM (≈ 17.1 µg/mL) | 125 µM (≈ 34.5 µg/mL) | 32 µM (≈ 8.82 µg/mL) | 62 µM (≈ 17.1 µg/mL) | 32 µM (≈ 8.82 µg/mL) | 32 µM (≈ 8.82 µg/mL) | 32 µM (≈ 8.82 µg/mL) | 32 µM (≈ 8.82 µg/mL) | – | – | – |
| c1ccc(CSc2nc3ccccc3o2)cc1 | 62 µM (≈ 15 µg/mL) | 250 µM (≈ 60.3 µg/mL) | 250 µM (≈ 60.3 µg/mL) | 500 µM (≈ 121 µg/mL) | 32 µM (≈ 7.72 µg/mL) | 250 µM (≈ 60.3 µg/mL) | 125 µM (≈ 30.2 µg/mL) | 250 µM (≈ 60.3 µg/mL) | 125 µM (≈ 30.2 µg/mL) | 125 µM (≈ 30.2 µg/mL) | – | – | – |
| FC(F)(F)c1cccc(CSc2nc3ccccc3o2)c1 | 32 µM (≈ 9.9 µg/mL) | 62 µM (≈ 19.2 µg/mL) | 62 µM (≈ 19.2 µg/mL) | 125 µM (≈ 38.7 µg/mL) | 32 µM (≈ 9.9 µg/mL) | 62 µM (≈ 19.2 µg/mL) | 32 µM (≈ 9.9 µg/mL) | 32 µM (≈ 9.9 µg/mL) | 32 µM (≈ 9.9 µg/mL) | 32 µM (≈ 9.9 µg/mL) | – | – | – |
| FC(F)(F)c1cc(CSc2nc3ccccc3o2)cc(C(F)(F)F)c1 | > 125 µM | 125 µM (≈ 47.2 µg/mL) | 62 µM (≈ 23.4 µg/mL) | 125 µM (≈ 47.2 µg/mL) | 32 µM (≈ 12.1 µg/mL) | 62 µM (≈ 23.4 µg/mL) | 62 µM (≈ 23.4 µg/mL) | 62 µM (≈ 23.4 µg/mL) | > 125 µM | 32 µM (≈ 12.1 µg/mL) | – | – | – |
